For 50 molecules, IC50 and Ratio IC50 results are on record in ChEMBL document CHEMBL1139313, “Synthesis and antimalarial activity of new 4-amino-7-chloroquinolyl amides, sulfonamides, ureas and thioureas” (Bioorg Med Chem, 2009).

Molecules are shown by their SMILES.

For assay [1], the system named is Plasmodium falciparum. Briefly: Antimalarial activity against chloroquine-sensitive Plasmodium falciparum HB3 after 72 hrs. As to conditions: HB3, 72 h. It counts as functional, organism-based. Summed up: (§1)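 SYBR Green I growth assay. Sorbitol-synchronized P. falciparum cultures (>95% ring stage) at final 1% hematocrit and 0.5% parasitemia, exposed to drug dilutions in complete medium for 72 h at 37 °C. Dye added, then 1 h at 37 °C; fluorescence read at 490 nm excitation / 530 nm emission. Each dilution run in triplicate; IC50 averaged over ≥2 separate assays. RI relates Dd2 IC50 to HB3 IC50.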

In assay [2] the test system is Plasmodium falciparum. In words: Antimalarial activity against chloroquine-resistant Plasmodium falciparum Dd2 after 72 hrs. It counts as functional, organism-based. As to conditions: Dd2, 72 h. In a few lines:
as §1

A short description of assay [3]: Resistant index, IC50 for chloroquine-resistant Plasmodium falciparum Dd2 to IC50 for chloroquine-sensitive Plasmodium falciparum HB3. It counts as functional. Summed up:
as §1

A word on the IC50: it is the concentration that gives 50% inhibition. Read a low IC50 as inhibition by little substance. Turning to `CC(C)(C)OC(=O)N1CCC[C@H]1C(=O)NCCCNc1ccnc2cc(Cl)ccc12`, the IC50 in the assay with Plasmodium falciparum [1] and in the assay on Plasmodium falciparum [2] was above 1000 nM in each case.
On to `O=C(NCCCNc1ccnc2cc(Cl)ccc12)c1cccnc1`, for which the IC50 in the assay with Plasmodium falciparum [1] and in the assay on Plasmodium falciparum [2] was above 1000 nM throughout.
On to `CCN(CCCCCCNc1ccnc2cc(Cl)ccc12)CCNS(=O)(=O)c1cccc2c(N(C)C)cccc12`, for which the figures for the IC50 with Plasmodium falciparum [1] and in the assay on Plasmodium falciparum [2] were 272 nM and 147 nM, respectively. The Ratio IC50 in assay [3] amounted to 0.5.
Regarding `CN(C)c1ccc(NC(=O)NCCCNc2ccnc3cc(Cl)ccc23)cc1`, the IC50 was 436 nM in the assay with Plasmodium falciparum [1] and 674 nM in the assay with Plasmodium falciparum [2]. The Ratio IC50 in assay [3] was 1.6.
Taken in the same sequence, the figures for `CCN(CC)CCC(=O)NCCCCCNc1ccnc2cc(Cl)ccc12` were 16 nM, 672 nM and 41.2.
`O=C(NCCCNc1ccnc2cc(Cl)ccc12)c1ccc(O)nc1`: the half-inhibitory concentration (IC50) in the assay with Plasmodium falciparum [1] and in the assay with Plasmodium falciparum [2] was above 1000 nM throughout.
In the case of `COc1cc([N+](=O)[O-])ccc1NC(=S)NCCCNc1ccnc2cc(Cl)ccc12`, the IC50 in the assay on Plasmodium falciparum [1] came to 208 nM; with Plasmodium falciparum [2], 801 nM. The Ratio IC50 in assay [3] was determined as 3.9.
Taken in the same sequence, the figures for `CCN(CCCNc1ccnc2cc(Cl)ccc12)CCNS(=O)(=O)c1cccc2c(N(C)C)cccc12` were 115 nM, 411 nM and 3.6.
Turning to `O=C(NCCCNc1ccnc2cc(Cl)ccc12)c1ccccc1Nc1cccc2ccccc12`, the IC50 with Plasmodium falciparum [1] and in the assay on Plasmodium falciparum [2] was above 1000 nM throughout.
With `CCN(CCCCNc1ccnc2cc(Cl)ccc12)CCNS(=O)(=O)c1cccc2c(N(C)C)cccc12`, the IC50 was 82 nM with Plasmodium falciparum [1] and 125 nM in the assay with Plasmodium falciparum [2]. The Ratio IC50 in assay [3] came to 1.5.
With `CN(C)c1ccc(NC(=S)NCCCNc2ccnc3cc(Cl)ccc23)c2ccccc12`, the IC50 in the assay on Plasmodium falciparum [1] came to 291 nM; in the assay with Plasmodium falciparum [2], 606 nM. For the same molecule, in assay [3], the Ratio IC50 came to 2.1.
Taken in the same sequence, the figures for `CCN(CCNC(=O)c1ccc(F)cc1NCc1ccccc1)CCNc1ccnc2cc(Cl)ccc12` were 80 nM, 199 nM and 2.5.
Taken in the same sequence, the figures for `CN(C)c1cccc(C(=O)NCCCNc2ccnc3cc(Cl)ccc23)c1` were 449 nM, 792 nM and 1.8.
Turning to `O=C(NCCCNc1ccnc2cc(Cl)ccc12)c1cc(C(F)(F)F)cc(C(F)(F)F)c1`, the IC50 with Plasmodium falciparum [1] came out at 145 nM; in the assay on Plasmodium falciparum [2], 236 nM. The Ratio IC50 in assay [3] worked out at 1.6.
Taken in the same sequence, the figures for `CCN(CCNC(=O)C(F)(F)C(F)(F)C(F)(F)F)CCNc1ccnc2cc(Cl)ccc12` were 180 nM, 556 nM and 3.1.
Consider `CCN(CCNc1ccnc2cc(Cl)ccc12)CCNS(=O)(=O)c1ccc2c(c1)OCCN2C`, for which the IC50 in the assay on Plasmodium falciparum [1] came to 171 nM; in the assay on Plasmodium falciparum [2] it was 286 nM. In assay [3], the Ratio IC50 is 1.7.
Take `COc1ccc(NC(=S)NCCCNc2ccnc3cc(Cl)ccc23)cc1`: the figures for the IC50 in the assay with Plasmodium falciparum [1] and in the assay with Plasmodium falciparum [2] were 229 nM and 353 nM, respectively. Also, the Ratio IC50 in assay [3] worked out at 1.5.
In the same order, the values of `Nc1ccc(N)c(C(=O)NCCCNc2ccnc3cc(Cl)ccc23)c1` are 179 nM, 651 nM and 3.6.
In the same order, the values of `COc1ccccc1NC(=O)NCCCNc1ccnc2cc(Cl)ccc12` are 365 nM, 539 nM and 1.5.
In the same order, the values of `CN(C)c1ccc(NC(=S)NCCCNc2ccnc3cc(Cl)ccc23)cc1` are 272 nM, 482 nM and 1.8.
On to `CCN(CC)CCC(=O)NCCCNc1ccnc2cc(Cl)ccc12`, for which the IC50 in the assay on Plasmodium falciparum [1] came to 23 nM; in the assay on Plasmodium falciparum [2], 559 nM. The Ratio IC50 in assay [3] worked out at 24.4.
Take `O=C(NCCCNc1ccnc2cc(Cl)ccc12)C(F)(F)C(F)(F)C(F)(F)C(F)(F)C(F)(F)C(F)(F)C(F)(F)F`: the results for the IC50 in the assay with Plasmodium falciparum [1] and with Plasmodium falciparum [2] were 166 nM and 197 nM, respectively. Moreover, the Ratio IC50 in assay [3] is 1.2.
In the same order, the values of `CCN(CCNC(=O)c1c(F)c(F)c(F)c(F)c1F)CCNc1ccnc2cc(Cl)ccc12` are 118 nM, 314 nM and 2.7.
Consider `CC(C)(C)OC(=O)N[C@@H](CCCCNC(=O)OCc1ccccc1)C(=O)NCCCNc1ccnc2cc(Cl)ccc12`, for which the IC50 in the assay on Plasmodium falciparum [1] is 902 nM; in the assay with Plasmodium falciparum [2], above 1000 nM.
Taken in the same sequence, the figures for `O=C(NCCCNc1ccnc2cc(Cl)ccc12)c1ccccc1NCCc1ccccc1` were above 1000 nM and above 1000 nM.
Regarding `CCN(CCNc1ccnc2cc(Cl)ccc12)CCNS(=O)(=O)c1ccc(Oc2ccccc2)nc1`, the results for the IC50 in the assay on Plasmodium falciparum [1] and in the assay with Plasmodium falciparum [2] were 140 nM and 274 nM, respectively. Moreover, the Ratio IC50 in assay [3] amounted to 2.
In the same order, the values of `CCN(CCCC(C)Nc1ccnc2cc(Cl)ccc12)CCNS(=O)(=O)c1cccc2c(N(C)C)cccc12` (stereo not given) are 220 nM, 260 nM and 1.2.
As to `CCN(CCNc1ccnc2cc(Cl)ccc12)CCNS(=O)(=O)c1cccc2c(N(C)C)cccc12`, the IC50 in the assay on Plasmodium falciparum [1] was determined as 18 nM; in the assay with Plasmodium falciparum [2], 23 nM. Further, the Ratio IC50 in assay [3] is 1.3.
Taken in the same sequence, the figures for `CCN(CCNc1ccnc2cc(Cl)ccc12)CCNS(=O)(=O)c1cccnc1` were 124 nM, 512 nM and 4.1.
As to `COc1cc([N+](=O)[O-])ccc1NC(=O)NCCCNc1ccnc2cc(Cl)ccc12`, the IC50 with Plasmodium falciparum [1] was 281 nM; with Plasmodium falciparum [2], above 1000 nM.
As for `COc1ccc(NC(=O)NCCCNc2ccnc3cc(Cl)ccc23)cc1`, the IC50 stood at 316 nM with Plasmodium falciparum [1] and 596 nM with Plasmodium falciparum [2]. Further, in assay [3], the Ratio IC50 amounted to 1.9.
Regarding `CCN(CC)CCC(=O)NCCCCCCNc1ccnc2cc(Cl)ccc12`, the IC50 stood at 28 nM in the assay on Plasmodium falciparum [1] and 385 nM in the assay with Plasmodium falciparum [2]. The Ratio IC50 in assay [3] is 12.9.
With `O=C(NCCCNc1ccnc2cc(Cl)ccc12)c1ccc(F)cc1NCc1ccccc1`, the IC50 in the assay with Plasmodium falciparum [1] was above 1000 nM; with Plasmodium falciparum [2], 305 nM.
As to `CC(C)(C)OC(=O)N[C@@H](Cc1c[nH]c2ccccc12)C(=O)NCCCNc1ccnc2cc(Cl)ccc12`, the values for the IC50 in the assay with Plasmodium falciparum [1] and in the assay on Plasmodium falciparum [2] were 479 nM and above 1000 nM, respectively.
Turning to `O=C(NCCCNc1ccnc2cc(Cl)ccc12)c1c(F)c(F)c(F)c(F)c1F`, the IC50 with Plasmodium falciparum [1] turned out to be 276 nM; with Plasmodium falciparum [2], 510 nM. For the same molecule, the Ratio IC50 in assay [3] came out at 1.9.
Take `CCN(CCNC(=O)C(F)(F)C(F)(F)C(F)(F)C(F)(F)C(F)(F)C(F)(F)C(F)(F)F)CCNc1ccnc2cc(Cl)ccc12`: the IC50 was 72 nM in the assay with Plasmodium falciparum [1] and 87 nM in the assay with Plasmodium falciparum [2]. In addition, the Ratio IC50 in assay [3] was 1.2.
With `O=S(=O)(NCCCNc1ccnc2cc(Cl)ccc12)c1ccc(Oc2ccccc2)nc1`, the half-maximal inhibitory concentration (IC50) in the assay on Plasmodium falciparum [1] and in the assay with Plasmodium falciparum [2] was above 1000 nM throughout.
Consider `CN1CCOc2cc(S(=O)(=O)NCCCNc3ccnc4cc(Cl)ccc34)ccc21`, for which the IC50 with Plasmodium falciparum [1] was 960 nM; in the assay with Plasmodium falciparum [2], above 1000 nM.
Turning to `CCN(CC)CCC(=O)NCCCCNc1ccnc2cc(Cl)ccc12`, the IC50 with Plasmodium falciparum [1] was 29 nM; with Plasmodium falciparum [2], above 1000 nM.
For the molecule `CCN(CCNC(=O)c1cc(C(F)(F)F)cc(C(F)(F)F)c1)CCNc1ccnc2cc(Cl)ccc12`, the IC50 was determined as 97 nM in the assay on Plasmodium falciparum [1] and 137 nM in the assay with Plasmodium falciparum [2]. Besides, the Ratio IC50 in assay [3] is 1.4.
Turning to `CCN(CCNc1ccnc2cc(Cl)ccc12)CCNS(=O)(=O)c1cccc2cccnc12`, the IC50 in the assay on Plasmodium falciparum [1] worked out at 310 nM; with Plasmodium falciparum [2] it was 443 nM. Also, the Ratio IC50 in assay [3] came out at 1.4.
Taken in the same sequence, the figures for `CCN(CCCCCNc1ccnc2cc(Cl)ccc12)CCNS(=O)(=O)c1cccc2c(N(C)C)cccc12` were 70 nM, 115 nM and 1.7.
In the same order, the values of `CCN(CC)CCC(=O)NCCNc1ccnc2cc(Cl)ccc12` are 32 nM, 760 nM and 24.1.
For `O=C(CCc1nc2ccccc2[nH]1)NCCCNc1ccnc2cc(Cl)ccc12`, the results for the IC50 with Plasmodium falciparum [1] and in the assay on Plasmodium falciparum [2] were 756 nM and above 1000 nM, respectively.
On to `CC(C)(C)OC(=O)N[C@H](Cc1c[nH]c2ccccc12)C(=O)NCCCNc1ccnc2cc(Cl)ccc12`, for which the IC50 with Plasmodium falciparum [1] was determined as 500 nM; in the assay on Plasmodium falciparum [2], 764 nM. Also, the Ratio IC50 in assay [3] was 1.5.
`O=C(NCCCNc1ccnc2cc(Cl)ccc12)c1ccccc1Sc1ccccc1`: the IC50 with Plasmodium falciparum [1] and with Plasmodium falciparum [2] was above 1000 nM each time.
As for `O=C(NCCCNc1ccnc2cc(Cl)ccc12)c1ccccc1SC1CCCCC1`, the IC50 in the assay on Plasmodium falciparum [1] and in the assay on Plasmodium falciparum [2] was above 1000 nM each time.
Take `O=S(=O)(NCCCNc1ccnc2cc(Cl)ccc12)c1cccc2cccnc12`: the values for the IC50 in the assay with Plasmodium falciparum [1] and in the assay with Plasmodium falciparum [2] were 453 nM and 607 nM, respectively. The Ratio IC50 in assay [3] was 1.3.
Consider `CN(C)c1cccc2c(S(=O)(=O)NCCCNc3ccnc4cc(Cl)ccc34)cccc12`, for which the results for the IC50 with Plasmodium falciparum [1] and in the assay with Plasmodium falciparum [2] were 754 nM and 966 nM, respectively. Besides, the Ratio IC50 in assay [3] is 1.3.
In the case of `O=C(NCCCNc1ccnc2cc(Cl)ccc12)C(F)(F)C(F)(F)C(F)(F)F`, the IC50 in the assay with Plasmodium falciparum [1] amounted to 234 nM; with Plasmodium falciparum [2], 277 nM. Also, the Ratio IC50 in assay [3] worked out at 1.2.
